According to ChEMBL document CHEMBL1134085, “Discovery of potent and selective phenylalanine derived CCR3 antagonists. Part 1” (Bioorg Med Chem Lett, 2001):
Values joined by “and” are separate entries in the source; they are usually repeats but may differ in a detail not shown here. Equal values may be shown once. Where a SMILES comes first, the peptide text is derived from it. The star is where a group is joined. Cbz = O=C(OCc1ccccc1)*

Legend:
[1] = target: T1, C-C chemokine receptor type 3 (Homo sapiens, UniProt P51677); assay: Inhibitory activity against human eosinophil C-C chemokine receptor type 3 using [125I]- human eotaxin as the radioligand
T1 sequence (P51677 whole entry): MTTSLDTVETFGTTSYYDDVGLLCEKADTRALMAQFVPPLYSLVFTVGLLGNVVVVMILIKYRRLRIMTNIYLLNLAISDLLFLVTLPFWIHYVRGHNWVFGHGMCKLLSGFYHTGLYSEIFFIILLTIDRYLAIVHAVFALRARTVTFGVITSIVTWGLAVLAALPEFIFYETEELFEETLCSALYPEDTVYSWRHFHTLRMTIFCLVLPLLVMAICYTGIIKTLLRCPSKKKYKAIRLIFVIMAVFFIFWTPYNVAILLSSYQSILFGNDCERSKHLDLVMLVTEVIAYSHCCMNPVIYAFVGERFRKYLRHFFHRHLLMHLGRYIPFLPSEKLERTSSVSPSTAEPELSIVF
In short: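 Competition binding on CCR3 from purified human eosinophils as receptor source, with [125I]human eotaxin as radioligand; IC50 taken as displacement of radioligand binding.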

[2] = target: T1, C-C chemokine receptor type 3; assay: […] against C-C chemokine receptor type 3 by displacing Eotaxin radioligand, using [Ca2+] mobilization assay; format: functional
In short: (§1)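 Functional antagonism was tested in RBL-2H3 cells expressing CCR3. Cells were challenged with eotaxin or eotaxin-2, and the resulting rise in intracellular Ca2+ was measured. Inhibition of this calcium mobilization is reported as an IC50 in nM.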

[3] = target: T1, C-C chemokine receptor type 3; assay: […] activity against C-C chemokine receptor type 3 by displacing [125I]-MCP-4 radioligand, using CCR3 binding assay
[4] = target: T1, C-C chemokine receptor type 3; assay: […] activity against C-C chemokine receptor type 3 by displacing Eotaxin-2 radioligand, using [Ca2+] mobilization assay; format: functional; in short: as §1

SMILES | IC50 [1] [nM] | also measured
O=C(N[C@@H](Cc1ccc([N+](=O)[O-])cc1)C(=O)OCc1ccccc1)c1cccc2ccccc12 | 18 | –
CCOC(=O)[C@H](C)NC(=O)c1ccccc1 | 9000 | –
CC(C)(C)OC(=O)[C@H](Cc1ccc([N+](=O)[O-])cc1)NC(=O)c1cccc2ccccc12 | 57 | –
CCOC(=O)[C@H](Cc1ccc(O)cc1)NS(=O)(=O)c1ccc(C)cc1 | 16000 | –
CCOC(=O)[C@H](Cc1ccc([N+](=O)[O-])cc1)NC(=O)c1ccc(C)cc1C | 3 | –
CCOC(=O)[C@@H](NC(=O)c1ccccc1)c1ccccc1 | > 20000 | –
CCCC(=O)[C@H](Cc1ccc([N+](=O)[O-])cc1)NC(=O)c1cccc2ccccc12 | > 33000 | –
CN(C)C(=O)[C@H](Cc1ccc([N+](=O)[O-])cc1)NC(=O)c1cccc2ccccc12 | > 33000 | –
O=C(N[C@@H](Cc1ccc([N+](=O)[O-])cc1)C(=O)NCc1ccccc1)c1cccc2ccccc12 | 4000 | –
CCOC(=O)[C@H](Cc1ccc(O)cc1)NC(=O)[C@H](Cc1ccccc1)NC(=O)OCc1ccccc1 (Cbz-Phe-Tyr-OEt) | 6250 | –
COC(=O)[C@H](Cc1ccc([N+](=O)[O-])cc1)NC(=O)c1cccc2ccccc12 | 5 | IC50 [2]: 38 nM; IC50 [3]: 7 nM; IC50 [4]: 35 nM and 20 nM
CC(C)OC(=O)[C@H](Cc1ccc([N+](=O)[O-])cc1)NC(=O)c1cccc2ccccc12 | 21 | –

Continued, in another order:

IC50 [1] [nM] | SMILES | also measured
190 | CCOC(=O)[C@H](Cc1ccccc1)NC(=O)c1ccccc1 | –
325 | CCOC(=O)[C@H](Cc1c[nH]c2ccccc12)NC(=O)c1ccccc1 | –
> 25000 | CCOC(=O)[C@H](Cc1ccc(O)cc1)NC(=O)[C@H](CO)NC(=O)OCc1ccccc1 (Cbz-Ser-Tyr-OEt) | –
> 25000 | CCOC(=O)[C@H](Cc1ccc(O)cc1)NC(=O)[C@H](CCC(N)=O)NC(=O)OCc1ccccc1 (Cbz-Gln-Tyr-OEt) | –
535 | CCOC(=O)[C@H](Cc1cc(I)c(O)c(I)c1)NC(=O)c1ccccc1 | –
> 50000 | CCOC(=O)[C@@H](Cc1ccc(O)cc1)NC(=O)c1ccccc1 | –
383 | CCOC(=O)[C@H](Cc1ccc(O)cc1)NC(=O)c1ccccc1 | –
2600 | CCOC(=O)[C@H](Cc1ccc(O)cc1)NC(=O)Cc1ccccc1 | –
1700 | CCOC(=O)[C@H](Cc1ccc(O)cc1)NC(=O)c1ccccn1 | –
> 33000 | CCOC(=O)[C@H](Cc1ccc(O)cc1)NC(=O)Nc1ccccc1 | –
8 | CCOC(=O)[C@H](Cc1ccc([N+](=O)[O-])cc1)NC(=O)c1cccc2ccccc12 | –
49 | CCOC(=O)[C@H](Cc1ccc([N+](=O)[O-])cc1)NC(=O)c1ccccc1 | –
5950 | CCOC(=O)[C@H](CCc1ccccc1)NC(=O)c1ccccc1 | –
80 | CCOC(=O)[C@H](Cc1ccc(O)cc1)NC(=O)c1cccc2ccccc12 | –
> 25000 | CCOC(=O)[C@H](Cc1ccc(O)cc1)NC(=O)[C@H](CC(N)=O)NC(=O)OCc1ccccc1 (Cbz-Asn-Tyr-OEt) | –
